In ChEMBL document CHEMBL4152184, “NB 06: From a simple lysosomotropic aSMase inhibitor to tools for elucidating the role of lysosomes in signaling apoptosis and LPS-induced inflammation” (Eur J Med Chem, 2018):
The source made the active and inactive calls. No cut-off for these calls is given here.

Tests used:
MONO-MAC-6 [1] = assay: Downregulation of CXCL2 mRNA expression level in LPS-stimulated human MONO-MAC-6 cells at 5 uM preincubated for 30 mins followed by LPS stimulation measured after 6 hrs by oligonucleotide array hybridization assay (reference value: 9.41); format: functional
Procedure, shortened: (§1)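 Total RNA was isolated, transcribed and labeled with DY-647 dye, then co-hybridized with DY-548-labeled cDNA from untreated cells on an inflammation oligonucleotide chip (780 gene probes). Differential expression >1.5 was taken as significant.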

MONO-MAC-6 [2] = assay: Downregulation of CCL4 mRNA expression level in human MONO-MAC-6 cells at 5 uM incubated for 30 mins measured after 4 hrs by oligonucleotide array hybridization assay relative to control; format: functional; procedure, shortened: as §1
MONO-MAC-6 [3] = assay: Decrease in inflammation-related genes in LPS-stimulated human MONO-MAC-6 cells preincubated for 30 mins followed by LPS stimulation measured after 6 hrs by microarray analysis; format: functional, cell-based; procedure, shortened: as §1
[4] = biological target: T1, Sphingomyelin phosphodiesterase (Homo sapiens) (UniProt P17405); assay: Inhibition of TNFalpha-stimulated acid sphingomyelinase in human PBMC lysates at 2 to 50 uM preincubated for 30 mins followed by TNFalpha stimulation measured after 4 hrs by YO-PRO-1/Hoechst 33342 staining based assay
T1 sequence (whole entry): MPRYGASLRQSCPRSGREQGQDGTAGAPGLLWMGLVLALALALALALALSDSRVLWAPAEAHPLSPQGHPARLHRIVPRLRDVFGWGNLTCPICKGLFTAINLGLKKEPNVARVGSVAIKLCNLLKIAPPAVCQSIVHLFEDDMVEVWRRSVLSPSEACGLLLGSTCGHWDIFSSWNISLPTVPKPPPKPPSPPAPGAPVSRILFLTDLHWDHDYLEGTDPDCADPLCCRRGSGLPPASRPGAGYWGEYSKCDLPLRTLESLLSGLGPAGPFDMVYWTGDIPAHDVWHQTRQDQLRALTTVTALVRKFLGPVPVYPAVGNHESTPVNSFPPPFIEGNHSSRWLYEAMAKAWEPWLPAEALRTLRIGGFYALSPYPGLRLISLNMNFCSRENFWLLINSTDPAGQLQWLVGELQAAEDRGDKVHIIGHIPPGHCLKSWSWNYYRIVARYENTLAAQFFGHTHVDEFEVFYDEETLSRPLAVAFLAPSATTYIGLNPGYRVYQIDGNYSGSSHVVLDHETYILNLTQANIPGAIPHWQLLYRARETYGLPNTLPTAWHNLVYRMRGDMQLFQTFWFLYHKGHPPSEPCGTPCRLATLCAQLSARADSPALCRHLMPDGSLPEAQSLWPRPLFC

MONO-MAC-6 [5] = assay: Upregulation of CXCL2 mRNA expression level in LPS-stimulated human MONO-MAC-6 cells at 5 uM preincubated for 30 mins followed by LPS stimulation measured after 1 hr by qRT-PCR method (reference value: 1.29); format: functional
MONO-MAC-6 [6] = assay: Downregulation of CCL20 mRNA expression level in human MONO-MAC-6 cells at 5 uM incubated for 30 mins measured after 1 hr by oligonucleotide array hybridization assay relative to control; format: functional; procedure, shortened: as §1
[7] = biological target: T1, Sphingomyelin phosphodiesterase (Homo sapiens); assay: Inhibition of mmLDL-stimulated acid sphingomyelinase in human PBMC lysates up to 10 uM preincubated for 30 mins followed by mmLDL stimulation measured after 4 hrs by YO-PRO-1/Hoechst 33342 staining based assay
MONO-MAC-6 [8] = assay: Downregulation of CCL20 mRNA expression level in human MONO-MAC-6 cells at 5 uM incubated for 30 mins measured after 6 hrs by oligonucleotide array hybridization assay relative to control; format: functional; procedure, shortened: as §1
MONO-MAC-6 [9] = assay: Upregulation of CXCL2 mRNA expression level in LPS-stimulated human MONO-MAC-6 cells at 5 uM preincubated for 30 mins followed by LPS stimulation measured after 4 hrs by oligonucleotide array hybridization assay (reference value: 13.17); format: functional
MONO-MAC-6 [10] = assay: Upregulation of PTX3 mRNA expression level in LPS-stimulated human MONO-MAC-6 cells at 5 uM preincubated for 30 mins followed by LPS stimulation measured after 2 hrs by oligonucleotide array hybridization assay (reference value: 1.56); format: functional
MONO-MAC-6 [11] = assay: Upregulation of IL-6 mRNA expression level in LPS-stimulated human MONO-MAC-6 cells at 5 uM preincubated for 30 mins followed by LPS stimulation measured after 4 hrs by qRT-PCR method (reference value: 76.46); format: functional
MONO-MAC-6 [12] = assay: Downregulation of ICAM1 mRNA expression level in LPS-stimulated human MONO-MAC-6 cells at 5 uM preincubated for 30 mins followed by LPS stimulation measured after 2 hrs by oligonucleotide array hybridization assay (reference value: 1.94); format: functional; procedure, shortened: as §1
MONO-MAC-6 [13] = assay: Downregulation of CCL20 mRNA expression level in LPS-stimulated human MONO-MAC-6 cells at 5 uM preincubated for 30 mins followed by LPS stimulation measured after 6 hrs by oligonucleotide array hybridization assay (reference value: 5.78); format: functional; procedure, shortened: as §1
[14] = biological target: T2, Acid ceramidase (Homo sapiens) (UniProt Q13510); assay: Inhibition of acid ceramidase in human PBMC assessed as ratio of C16-ceramide/lipid phosphate level at 10 uM incubated for 30 mins measured after 4 hrs by HPLC method; format: cell-based
T2 sequence (whole entry): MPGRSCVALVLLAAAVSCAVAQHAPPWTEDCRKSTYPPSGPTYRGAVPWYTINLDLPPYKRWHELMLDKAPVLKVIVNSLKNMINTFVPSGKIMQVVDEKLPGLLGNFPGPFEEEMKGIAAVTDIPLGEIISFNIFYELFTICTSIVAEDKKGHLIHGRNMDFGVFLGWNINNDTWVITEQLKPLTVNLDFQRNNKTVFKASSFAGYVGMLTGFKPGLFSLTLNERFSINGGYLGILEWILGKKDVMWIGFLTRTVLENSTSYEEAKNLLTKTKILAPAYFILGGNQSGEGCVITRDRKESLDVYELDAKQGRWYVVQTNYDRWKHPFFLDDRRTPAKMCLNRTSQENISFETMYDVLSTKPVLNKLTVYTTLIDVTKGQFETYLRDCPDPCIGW
Procedure, shortened: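 Human macrophages from primary culture were preincubated 30 min with 10 µM compound. They were then stimulated 4 h with mmLDL (54 µg/mL), TNFalpha (3 ng/mL) or exogenous C6-ceramide (10 µM), or left unstimulated. Individual ceramide species (C16 and C24:1) were quantified in the cell lipid extracts.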

MONO-MAC-6 [15] = assay: Downregulation of TNFalpha mRNA expression level in human MONO-MAC-6 cells at 5 uM incubated for 30 mins measured after 1 hr by qRT-PCR method relative to control; format: functional
MONO-MAC-6 [16] = assay: Downregulation of TNFalpha mRNA expression level in LPS-stimulated human MONO-MAC-6 cells at 5 uM preincubated for 30 mins followed by LPS stimulation measured after 6 hrs by qRT-PCR method (reference value: 2.17); format: functional
MONO-MAC-6 [17] = assay: Downregulation of PTX3 mRNA expression level in human MONO-MAC-6 cells at 5 uM incubated for 30 mins measured after 1 hr by oligonucleotide array hybridization assay relative to control; format: functional; procedure, shortened: as §1
MONO-MAC-6 [18] = assay: Upregulation of CXCL3 mRNA expression level in LPS-stimulated human MONO-MAC-6 cells at 5 uM preincubated for 30 mins followed by LPS stimulation measured after 4 hrs by oligonucleotide array hybridization assay (reference value: 13.52); format: functional

COc1ccc(CCN(C)CCCn2c3ccccc3c3ccccc32)cc1
fold change (FC) (MONO-MAC-6 [1]): 1.01 | fold change (FC) (MONO-MAC-6 [2]): 1.55 | Activity (MONO-MAC-6 [3]): Active | inhibition [4]: Active | fold change (FC) (MONO-MAC-6 [5]): 1.08 | fold change (FC) (MONO-MAC-6 [6]): 1.09 | inhibition [7]: inactive | fold change (FC) (MONO-MAC-6 [8]): 5.68 | fold change (FC) (MONO-MAC-6 [9]): 5.82 | fold change (FC) (MONO-MAC-6 [10]): 1.2 | fold change (FC) (MONO-MAC-6 [11]): 29.11 | fold change (FC) (MONO-MAC-6 [12]): 1.14 | fold change (FC) (MONO-MAC-6 [13]): 1.07 | Ratio [14]: 0.38 | fold change (FC) (MONO-MAC-6 [15]): 1.83 | fold change (FC) (MONO-MAC-6 [16]): 1.16 | fold change (FC) (MONO-MAC-6 [17]): 1.48 | fold change (FC) (MONO-MAC-6 [18]): 8.83
